From PubChem BioAssay
APP 5'UTR act – APP 5'UTR luciferase reporter activation | actives 1% (n = 190,000) | activation, % at 2 µM | AID 1276 | SH-SY5Y APP 5'UTR luciferase reporter, luminescence; zero percent = DMSO vehicle wells;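 active = activation above a set limit, based on mean plus 3 SD of controls, cut at about 140% in these data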
STAT1 blocker – reduces IFN-gamma driven STAT1 reporter signal. actives 0.35% (n = 200,000). NIH 3T3 STAT1-luciferase reporter, luminescence. AID 920. inhibition, % at 5.5 µM;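 active = inhibition above a set limit, the mean inhibition across all tested compounds plus 3 SD, cut at about 34% in these data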
STAT3 activator – STAT3 signaling activation; actives 0.91% (n = 190,000); activation (% of control), % at 5.6 µM; AID 871; U3A cells, IL-6 STAT3-luciferase reporter, luminescence; 100% = signal with IL-6 EC80 alone;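 active = activation above the screen-wide mean of compound activation plus 3 SD, cut at about 130% in these data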
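Material: human STAT1-deficient U3A cells with stable STAT3-luciferase reporter / Probe or stimulus: IL-6 stimulus at 33 ng/mL final / Schedule: 1 h compound pre-exposure, 6 h IL-6 stimulation, 37 °C / Technique: luminescence / Read-out basis: percent of IL-6-only median luminescence / Control set: IL-6-only high control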
NF-kB neuron act – compounds increasing NF-kB expression in human neuronal cells; NF-kB reporter expression; hits give high values; actives 1.6% (n = 190,000); fold change at 12.5 µM; in the data active = fold change above about 3.3
STAT3 inh-1 – reduces IL-6 driven STAT3 reporter signal. U3A cells, IL-6 STAT3-luciferase reporter, luminescence; host cell line lacks STAT1. inhibition, % at 5.5 µM. actives 0.89% (n = 190,000);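 active = inhibition above the mean inhibition across all screened compounds plus 3 SD, cut at about 44% in these data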
STAT1 activator – increases IFN-gamma driven STAT1 reporter signal; NIH 3T3 STAT1-luciferase reporter, luminescence; 100% = IFN-gamma alone, no compound; activation (% of control), % at 5.5 µM; actives 2.6% (n = 200,000); AID 932;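 active = activation above the screen-wide mean activation plus 3 SD, cut at about 130% in these data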
STAT3 inh-2 – confirmation of STAT3 signaling inhibitors | U3A cells, IL-6 STAT3 luciferase reporter, luminescence; cell line lacks STAT1 | AID 1265 | inhibition, % at 5.7 µM | shares compounds with STAT3 inh-1 | actives 45% (n = 1,200);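 active = inhibition above the hit cutoff computed for the primary STAT3 screen, cut at about 44% in these data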
NFkB inh 2 – NF-kappaB inhibition in STAT3 inhibitor counter-screen; shares compounds with STAT3 inh-1; HEK293T NF-kB luciferase reporter, TNF-alpha induced; inhibition, % at 5.7 µM; actives 36% (n = 1,200); AID 1308;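 active = inhibition above the mean of solvent-only control wells plus 3 SD, cutoff set per campaign, cut at about 13% in these data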
STAT1 inh STAT3c – STAT1 inhibition in STAT3 inhibitor counter-screen. AID 1317. shares compounds with STAT3 inh-1. inhibition, % at 5.7 µM. NIH 3T3 STAT1-luciferase reporter, IFN-gamma induced, luminescence. actives 27% (n = 1,200);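 active = inhibition above the mean plus 3 SD of solvent-only control wells, limit set per screening run, cut at about 16% in these data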
Hits are given with their value; n = inactive; x = not tested or not shown. Most compounds without a hit are left out; they make up all but 4.9% or so of the library.

SMILES | APP 5'UTR act | STAT1 blocker | STAT3 activator | NF-kB neuron act | STAT3 inh-1 | STAT1 activator | STAT3 inh-2 | NFkB inh 2 | STAT1 inh STAT3c
CCOC(=O)c1ccc(NC(=O)c2ccc(CN3CCOCC3)cc2)cc1 | n | n | n | n | 68 | n | 69 | n | n
c1ccc2oc(-c3csc(N4CCOCC4)n3)cc2c1 | 137.7 | n | n | 5.79 | 57.7 | n | n | n | n
COC(=O)Oc1ccc(/C=N/NC(=O)CSCc2ccccc2Br)cc1OC | n | n | n | n | 58 | n | 66 | n | n
Nc1nc(Br)c2c(F)cccc2c1-c1ccccc1 | n | n | n | n | 46.4 | n | n | n | n
O=C1C2C3c4ccccc4C(c4ccccc43)C2c2nc3ccccc3n21 (configuration not stated) | n | n | n | n | 64.2 | n | 58.7 | n | n
NS(=O)(=O)c1ccc(CNC(=O)/C=C/c2c(F)cccc2Cl)cc1 | n | n | n | n | n | n | x | x | x
COc1ccc(C(=O)Nc2ccc(-c3ccc(C)o3)cc2)cc1S(=O)(=O)N1CCOCC1 | n | n | n | n | 70 | n | 71 | 28 | n
Cc1ccc(N2CC(O)(c3cccs3)[N+]3=C2CCCC3)cc1 (configuration not stated) | n | n | n | n | n | n | x | x | x
Cc1ccc(C(=O)Nc2ccc3nccnc3c2)cc1 | 144.6 | n | n | 8.38 | 52.5 | n | n | n | n
O=C(N/N=C/c1ccccc1)c1n[nH]c2c1CCCC2 | n | n | n | n | 56.1 | n | n | n | n
Cc1c(Cl)cccc1N(Cc1ccc(C(=O)O)cc1)S(=O)(=O)c1ccccc1 | n | n | n | n | n | n | x | x | x
CCOc1ccc(OCc2ccc(C(=O)OCc3ccccn3)o2)cc1 | n | n | n | 4.4 | 46 | n | n | n | n
COc1ccc(C(=O)NC2(C(F)(F)F)NC(=O)N(CCCc3ccccc3)C2=O)cc1OC (configuration not stated) | n | n | n | n | n | n | x | x | x
Cc1ccc2[nH]c3c(N4CCN(Cc5ccc6c(c5)OCO6)CC4)ncnc3c2c1 | n | n | n | n | 54 | n | n | 15 | 17
CCc1ccccc1NC(=S)N(CCCN1CCOCC1)Cc1cccs1 | n | n | n | n | n | n | x | x | x
COc1cc(OC)cc(C(=O)NCC(=O)OCC(=O)C(C)(C)C)c1 | n | n | n | n | n | n | x | x | x
O=C(/C=C/c1ccc(Cl)cc1)Nc1ccc(CN2CCOCC2)cc1 | n | n | n | n | 45 | n | 62 | 14 | n
S=c1nc(-c2ccc(Br)cc2)oc2c1CCCC2 | n | n | n | n | n | n | x | x | x
C/C(=N\NC(=O)c1cccs1)c1cccnc1 | n | n | n | n | n | n | x | x | x
CCn1c(SCC(=O)N2CCN(c3ccccc3)CC2)nnc1-c1c[nH]c2ccccc12 | n | n | n | n | 51 | n | n | n | n
COc1ccc(-c2nn(C)c(=O)c3ccccc23)cc1NC(=O)COc1ccc(C)cc1 | n | n | n | n | 65.0 | n | 49.2 | n | n
CCN(CC)S(=O)(=O)c1ccc(-n2c(=O)c(C(C)C)c(C)n2C)cc1 | n | n | n | n | n | n | x | x | x
CCc1c(C)nc2ncnn2c1NCCc1ccc(OC)cc1 | n | n | n | n | 66 | n | 65 | 28 | 26
Cc1ccc2nc(-c3cc(N)cc(N)c3)oc2c1 | n | n | n | n | 43 | n | n | n | n
N#CC(C#N)=Cc1ccc(OCC(=O)N2CCOCC2)cc1 | n | n | n | n | n | n | x | x | x
SMILES | APP 5'UTR act | STAT1 blocker | STAT3 activator | NF-kB neuron act | STAT3 inh-1 | STAT1 activator | STAT3 inh-2 | NFkB inh 2 | STAT1 inh STAT3c
Brc1ccc(-c2nc(-c3ccccn3)no2)o1 | n | 36 | n | n | 75 | n | n | n | n
Cc1cc(/C=N/NC(=O)c2cccs2)c(C)n1-c1ccccc1 | 163 | n | n | n | 68 | n | n | 27 | n
Cc1nc2cc3nc(C(F)(F)F)[nH]c3cc2[nH]1 | n | n | n | n | n | n | x | x | x
O=C(NC1=NC2CCCCC2N1)c1ccccc1 (configuration not stated) | n | n | n | n | 49.2 | n | n | n | n
COc1cc(OC)c(OC)cc1CNCCSc1nnnn1C | n | n | n | n | n | n | x | x | x
COc1ccc(N=CC2=C(O)c3ccccc3C2=O)cc1 | 137 | n | n | n | 92 | n | n | 25 | n
COc1cc(C2=NC(CO)(CO)CO2)cc(OC)c1OC | n | n | n | n | n | n | x | x | x
S=C(NCCc1ccccc1)Nc1cccc2cnccc12 | n | n | n | n | 68 | n | 73 | 25 | 23
O=C(c1cc(-c2ccc(F)cc2)on1)N1CCCC1 | n | n | n | 3.5 | 46 | n | n | n | n
COc1cc(C=O)ccc1OCCCCOc1ccccc1[N+](=O)[O-] | n | n | n | n | n | n | x | x | x
C/C(=N\N=C(N)N)c1ccc(Cl)c(Cl)c1 | n | n | n | n | n | n | x | x | x
O=C(Nc1ccc(CN2CCOCC2)cc1)c1cc2ccccn2n1 | n | n | n | n | 76 | n | n | n | n
Cc1cc(N/N=C/c2ccco2)c2ccccc2n1 | n | n | n | n | n | n | x | x | x
C/C(=N\N1C(=O)c2ccccc2NC1c1ccco1)c1ccccc1O (configuration not stated) | n | n | n | 6.6 | 46 | n | n | n | n
CCNc1nc(NC(C)(C)C)nc(SCC(N)=O)n1 | n | n | n | n | n | n | x | x | x
Cc1ccc(NC(=O)C2(NC(=O)c3ccccn3)CCCCC2)cc1Br | n | n | n | n | n | n | x | x | x
Oc1ccc(Nc2nc(NCC3CCCO3)c3ccccc3n2)cc1 (configuration not stated) | n | n | n | n | n | n | x | x | x
Cc1cc(Cl)c(S(=O)(=O)N2CCN(c3ccc(F)cc3)CC2)cc1OCC(N)=O | n | n | n | n | 45 | n | n | n | n
COc1ccc(-c2cc(=O)c3cc(OC)ccc3o2)cc1 | 154.6 | n | n | 5.29 | 72.7 | n | 52.5 | 31.2 | n
Cc1ccc(C(=O)Nc2cccc(C(=O)O)c2)cc1S(=O)(=O)N1CCCCC1 | n | n | n | n | 55 | n | n | 14 | 18
O=C(/C=C/c1ccccc1Cl)Nn1cnc2ccccc2c1=O | n | n | n | n | n | n | x | x | x
CCN(Cc1nc2ccccc2c(=O)[nH]1)Cc1cc(=O)oc2cc(OC)ccc12 | n | n | n | n | n | n | x | x | x
COC(=O)c1ccccc1NS(=O)(=O)c1ccc(Cl)nc1 | n | n | n | n | n | n | x | x | x
